Screens from PubChem BioAssay.
TRPC6 act: activates the mouse TRPC6 cation channel | Q61143 | HEK293-TRPC6 membrane potential dye fluorescence; stronger effect = higher value | B-score at 10 µM | AID 2550 | 310,000 compounds, 0.13% hits;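 active means B-score of the integrated fluorescence ratio above library mean plus 3 SD, and starting fluorescence ratio within library mean plus 5 SD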;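 further: higher score means more depolarization so channel activation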
Yeast superoxide: yeast age-related superoxide inhibition as caloric restriction mimetic; S. cerevisiae aged cells, superoxide DHE fluorescence; stronger effect = lower value; superoxide response (% of plate mean), % at 10 µM; 330,000 compounds, 0.18% hits; AID 2690;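 active means superoxide response under a set limit, about three screen SD below normal, cut at about 65% in these data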;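 further: yeast aged for seven days with compound at 30 °C before DHE staining; 100% = average MFI of all compound-treated wells on the plate with controls excluded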
TRPC4 PAM: allosterically enhances the mouse TRPC4 cation channel | HEK293 TRPC4beta/mu-opioid, DAMGO EC20, Fluo-4 Ca2+ flux; stronger effect = higher value | B-score at 10 µM | 310,000 compounds, 0.42% hits;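 active means B-score of calcium response area above 5 SD of library B-scores, with initial fluorescence ratio within 5 SD of library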;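 further: B-score of integrated fluorescence ratio over time as area under calcium response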
Target sequence (Q9QUQ5 whole entry, looked up): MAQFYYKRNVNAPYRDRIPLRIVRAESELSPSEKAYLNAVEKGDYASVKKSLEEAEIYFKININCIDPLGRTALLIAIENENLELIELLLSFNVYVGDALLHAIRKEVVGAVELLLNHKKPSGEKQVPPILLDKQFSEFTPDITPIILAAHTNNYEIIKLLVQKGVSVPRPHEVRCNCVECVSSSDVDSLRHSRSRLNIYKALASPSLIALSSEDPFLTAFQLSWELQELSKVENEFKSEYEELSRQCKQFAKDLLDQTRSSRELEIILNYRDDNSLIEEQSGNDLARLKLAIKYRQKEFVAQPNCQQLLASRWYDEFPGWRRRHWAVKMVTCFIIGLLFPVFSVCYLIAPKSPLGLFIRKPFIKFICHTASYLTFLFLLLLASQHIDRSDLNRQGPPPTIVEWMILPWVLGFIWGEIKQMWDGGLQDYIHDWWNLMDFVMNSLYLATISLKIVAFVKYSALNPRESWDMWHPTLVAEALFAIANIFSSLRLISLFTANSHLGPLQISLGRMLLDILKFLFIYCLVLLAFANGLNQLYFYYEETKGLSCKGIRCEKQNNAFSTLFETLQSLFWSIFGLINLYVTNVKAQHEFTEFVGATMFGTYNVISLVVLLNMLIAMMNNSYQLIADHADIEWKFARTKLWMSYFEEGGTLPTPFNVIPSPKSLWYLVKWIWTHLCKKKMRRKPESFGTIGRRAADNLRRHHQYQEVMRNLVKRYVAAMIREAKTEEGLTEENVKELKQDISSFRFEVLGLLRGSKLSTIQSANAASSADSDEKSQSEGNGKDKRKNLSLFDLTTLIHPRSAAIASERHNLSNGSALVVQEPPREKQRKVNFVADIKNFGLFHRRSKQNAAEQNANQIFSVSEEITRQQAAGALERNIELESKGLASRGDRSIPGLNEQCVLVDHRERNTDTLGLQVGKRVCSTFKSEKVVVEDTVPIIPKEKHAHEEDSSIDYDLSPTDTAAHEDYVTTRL
TRPC4 block: TRPC4 (mouse) channel inhibition. Q9QUQ5. HEK293 TRPC4beta/mu-opioid, DAMGO-evoked Fluo4 calcium flux; stronger effect = lower value. B-score at 10 µM. 300,000 compounds, 0.39% hits;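 active means B-score over 3 SD under the library average, no early fluorescence shift, positive overall ratio signal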
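Material: HEK293 cells with stable TRPC4beta plus mu-opioid receptor expression; probe or stimulus: DAMGO in two steps, submaximal then maximal; technique: Fluo4 calcium fluorescence by kinetic imaging, 5 s 1 Hz baseline; measure: integrated fluorescence ratio relative to baseline, converted to per-well B score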
TRPC6 inh: blocks the mouse TRPC6 cation channel; 310,000 compounds, 1.1% hits; B-score at 10 µM; HEK293-TRPC6, membrane potential dye, ACh-evoked depolarization; stronger effect = lower value; Q61143;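 active means B-score under library mean minus 3 SD, initial fluorescence not abnormally high, positive integrated signal ratio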;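 further: B-score derived from integrated fluorescence ratio over the kinetic read; more negative B-score means stronger inhibition of depolarization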
TRPC4 agonist: opens the mouse TRPC4 cation channel. Q9QUQ5. HEK293 TRPC4beta/mu-opioid, Fluo4 calcium fluorescence; stronger effect = higher value. B-score at 10 µM. 310,000 compounds, 0.49% hits;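 active means B-score above 5 SD of library B-scores, and initial fluorescence ratio not above library mean plus 5 SD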;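 further: positive B-score marks a calcium rise read as TRPC4 activation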
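Assay system: HEK293 stable line with TRPC4beta plus mu-opioid receptor; schedule: 45 min room-temperature Fluo4 loading, 110 s read; technique: kinetic Fluo4 calcium fluorescence; evaluation: integrated baseline-normalised fluorescence ratio, converted to per-well B score; controls: buffer (low) and maximal DAMGO (high)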
CR mimetic CP: yeast aging superoxide inhibition, cherry pick confirmation; shares compounds with Yeast superoxide; S. cerevisiae aging, superoxide DHE fluorescence; stronger effect = lower value; superoxide response (% of plate), % at 10 µM; 850 compounds, 1% hits;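 active means superoxide signal below 65% of the plate average of sample wells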;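 further: cells aged with compound for 7 days at 30 degrees C before staining; 100% equals mean DHE fluorescence of all compound wells on the plate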
DHE fluor count: counter-screen for compounds affecting DHE oxidation and fluorescence in yeast. 850 tested, under 10 active. AID 435000. S. cerevisiae BY4741, flow cytometry; stronger effect = lower value. shares compounds with Yeast superoxide. fluorescence response, % at 10 µM;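 active means fluorescence response below 15%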;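 further: percent of the mean fluorescence averaged over all compound wells on the plate; lower means stronger quenching of DHE signal or ROS scavenging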
Starred values were filed as active, the others as inactive; i = inactive; nt = not tested or not shown. Shown are actives, neighbours in structure and some others; about 2.3% of the full set was active somewhere.

SMILES	TRPC6 act	Yeast superoxide	TRPC4 PAM	TRPC4 block	TRPC6 inh	TRPC4 agonist	CR mimetic CP	DHE fluor count
Cc1ccc2nc3c(cc(C(=O)NCC4CCCO4)c(=N)n3C3CCCC3)c(=O)n2c1 (stereo not given)	i	112.6	i	i	i	i	nt	nt
O=C(Cc1ncc(C(F)(F)F)cc1Cl)NCCc1ccccn1	i	103.7	i	i	i	i	nt	nt
O=C1N(Cc2cccnc2)C[C@@H]2C[C@@H](c3ccccc3C(F)(F)F)N3CCC[C@@]123	i	97.8	i	i	i	i	nt	nt
CCOC(=O)c1cnc2ccc(C(=O)OC)cc2c1Nc1ccc2c(c1)OCCO2	i	134.5	i	i	i	i	nt	nt
CSc1ccccc1-c1nnc(-c2ccc(C)cc2)o1	i	94.2	i	i	i	i	nt	nt
O=C(CN1CCN(c2ccc(O)cc2)CC1)Nc1ccccc1C(=O)NCCc1ccccc1	nt	87.7	nt	nt	nt	nt	nt	nt
COc1ccc(F)cc1S(=O)(=O)Nc1ccc(C)cc1	i	97.8	i	i	i	i	102.8	91.8
COc1ccc(/C=N/n2c(C)nc3ccccc3c2=O)cc1	i	113.3	i	i	i	i	nt	nt
CCN(CC)c1ccc2cc(S(=O)(=O)c3ccc(Cl)cc3)c(=O)oc2c1	i	114.4	i	i	i	i	nt	nt
COc1ccc(NC(=S)N2CCN(S(=O)(=O)c3ccc(OC)cc3)CC2)cc1	i	96.1	i	i	i	i	nt	nt
CCCCCc1ccc(OCCCC[n+]2cccc(C)c2)c(CCCCC)c1	i	100.2	i	i	i	i	104.9	89.0
O=C(NC(=S)Nc1ccccc1Cl)c1cnn2c(C(F)(F)F)cc(C(F)(F)F)nc12	i	93.3	i	i	i	i	nt	nt
COc1ccc2c(C)cc(SCC(=O)c3ccc4c(c3)OCO4)nc2c1	i	64.4*	i	i	i	i	93.9	94.8
COc1ccc2[nH]c(C)c(CCN3C(=O)OC(C)(C)C3(C)O)c2c1 (stereo not given)	i	90.1	i	i	i	i	nt	nt
CN1CC(=O)Nc2ccc(Br)cc2C1=O	i	64.9*	i	i	i	i	93.5	98.3
Cc1nc(Nc2ccc(S(=O)(=O)N3CCCCC3C)cc2)c2nnn(Cc3ccccc3)c2n1 (stereo not given)	i	58.9*	i	i	i	i	106.2	109.1
CCN(CC)c1ccc2nc3ccccc3[n+](CC)c2c1	i	65.0*	i	i	i	i	81.7	107.6
Cc1cccc(NC(=S)NC(=O)Cc2ccccc2)c1C	i	97.8	i	i	i	i	nt	nt
COc1ccc(S(=O)(=O)Nc2noc3ccccc23)cc1OC	i	53.8*	i	i	i	i	82.7	96.7
CC(=O)N1CCN(C(=O)c2ccc3c(c2)S(=O)(=O)c2ccccc2C3=O)CC1	i	47.1*	i	i	i	i	95.0	99.0
Cc1cc(OCC(=O)Nc2ccc(S(=O)(=O)N3CCN(C)CC3)cc2)cc(C)c1Cl	i	107.1	i	i	i	i	nt	nt
CC(C)OC(=O)c1ccc2nc3ccccc3nc2c1	i	53.1*	i	i	i	i	82.7	101.2
O=C(CCc1ccccc1)N1CCN(c2ccc(Cl)cc2)CC1	i	111.4	i	i	i	i	nt	nt
CC(C)COc1ccc(C(=O)OCCN2CCOCC2)cc1	i	nt	i	i	i	i	nt	nt
O=C(O)CC(NC(=O)C(F)(F)F)c1ccc2c(c1)OCO2 (stereo not given)	i	102.2	i	i	i	i	nt	nt
SMILES	TRPC6 act	Yeast superoxide	TRPC4 PAM	TRPC4 block	TRPC6 inh	TRPC4 agonist	CR mimetic CP	DHE fluor count
O=C(C1CCCO1)N1CCN(c2c3c(nc4cc(-c5ccc(F)cc5)nn24)CCC3)CC1 (stereo not given)	i	63.2*	i	i	i	i	98.2	102.7
OC1CC(c2ccco2)NC2(CCCCC2)C1 (stereo not given)	i	101.1	i	i	i	i	nt	nt
CCCCNC(=O)/C(C#N)=c1\s/c(=C\c2ccccc2OC(F)F)c(=O)n1CCCOC	i	64.8*	i	i	i	i	117.9	103.8
CCOC(=O)N1CCN(C(=O)c2cc(S(=O)(=O)N3CCCC3)cn2C)CC1	i	102.6	i	i	i	i	nt	nt
COc1ccc(C(=O)COc2ccc3c(C)cc(=O)oc3c2)cc1	i	97.9	i	i	i	i	nt	nt
OC1CCN(c2c3c(nc4cc(-c5ccc(F)cc5)nn24)CCC3)CC1	i	103.4	i	i	i	i	nt	nt
Cc1ncc([N+](=O)[O-])n1CC(=O)Nc1ccc(F)c(F)c1	i	52.8*	i	i	i	i	96.5	94.3
CCOc1ccc2c(c1)C(C)=CC(C)(C)N2	nt	65.4*	nt	nt	nt	nt	102.9	89.5
CC(=O)Nc1ccc(S(=O)(=O)N2CCCC2)cc1	i	101.0	i	i	i	i	98.4	114.6
CCCn1c(=O)c2ccccc2n2c(SCC(=O)Nc3cc(C)on3)nnc12	i	110.9	i	i	i	i	nt	nt
O=C(Nc1ccccc1N1CCCCC1)c1ccc(Cl)c([N+](=O)[O-])c1	i	88.7	i	i	i	i	nt	nt
O=C(O)c1cnc(-c2ccccc2)nc1Sc1cccc(Cl)c1	i	98.2	i	i	i	i	nt	nt
CCOC(=O)C/C(C)=N/NC(=O)c1cccs1	i	62.9*	i	i	i	i	112.5	99.2
O=C(CSc1nnc(-c2ccco2)n1-c1ccccc1)Nc1c(Cl)cc(Cl)cc1C(=O)O	nt	76.1	nt	nt	nt	nt	nt	nt
COC(=O)c1cccc(NC2CC(=O)N(c3ccc(OC)c(OC)c3)C2=O)c1 (stereo not given)	i	62.0*	i	i	i	i	97.1	93.0
COCCn1c(=N)c(C(=O)NCCc2ccccc2)cc2c(=O)n3cccc(C)c3nc21	i	86.2	i	i	i	i	nt	nt
Cc1nnc(SCc2ccc(Cl)c(Cl)c2)s1	i	60.2*	i	i	i	i	107.7	90.0
CCCOc1ccc2cc(-c3ccccn3)c(=O)oc2c1	i	59.5*	i	i	i	i	100.1	95.5
CCc1nonc1NC(=O)c1oc2c(C)c(C)ccc2c1C	i	42.9*	i	i	i	i	98.2	89.4
